Experimental data as given in ChEMBL document CHEMBL1130180, “17-Imidazolyl, pyrazolyl, and isoxazolyl androstene derivatives. Novel steroidal inhibitors of human cytochrome C17,20-lyase (P450(17 alpha)” (J Med Chem, 1997).
pIC50: −log10 of the molar value.

Tests used:
[1] = target: T1, Steroid 17-alpha-hydroxylase/17,20 lyase (Homo sapiens, UniProt P05093); test: Inhibition of human testicular microsomal Cytochrome P450 17A1
T1 sequence (P05093 whole entry): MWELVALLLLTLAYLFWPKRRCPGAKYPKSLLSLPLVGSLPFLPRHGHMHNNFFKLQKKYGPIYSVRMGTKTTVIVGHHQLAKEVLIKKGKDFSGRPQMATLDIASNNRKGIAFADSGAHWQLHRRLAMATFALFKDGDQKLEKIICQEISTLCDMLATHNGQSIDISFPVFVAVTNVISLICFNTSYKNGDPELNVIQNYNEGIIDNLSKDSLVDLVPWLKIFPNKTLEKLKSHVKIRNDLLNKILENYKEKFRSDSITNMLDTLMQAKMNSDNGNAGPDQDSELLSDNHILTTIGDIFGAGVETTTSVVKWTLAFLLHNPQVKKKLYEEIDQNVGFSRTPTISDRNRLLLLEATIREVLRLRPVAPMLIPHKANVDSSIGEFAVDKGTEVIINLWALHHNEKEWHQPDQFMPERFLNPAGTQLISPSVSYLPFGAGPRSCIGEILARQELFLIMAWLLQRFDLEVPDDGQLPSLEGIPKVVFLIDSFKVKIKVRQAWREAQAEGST
In short: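 Human testis microsomes (orchidectomy tissue from untreated prostate cancer patients, stored at -70 °C, diluted in 0.1 M phosphate buffer). Radiometric: 10 μM [21-3H]-17α-hydroxypregnenolone, NADPH-generating system, pH 7.4, 10 min preincubation, then ~90 µg protein for 60 min under O2 at 34 °C. [3H]acetic acid measured in aqueous phase after chloroform extraction and charcoal. IC50 from log-log regression; six concentrations.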

[2] = target: T2, Steroid 17-alpha-hydroxylase/17,20 lyase (Rattus norvegicus, UniProt P11715); test: Inhibition of rat testicular microsomal Cytochrome P450 17A1
T2 sequence (P11715 whole entry): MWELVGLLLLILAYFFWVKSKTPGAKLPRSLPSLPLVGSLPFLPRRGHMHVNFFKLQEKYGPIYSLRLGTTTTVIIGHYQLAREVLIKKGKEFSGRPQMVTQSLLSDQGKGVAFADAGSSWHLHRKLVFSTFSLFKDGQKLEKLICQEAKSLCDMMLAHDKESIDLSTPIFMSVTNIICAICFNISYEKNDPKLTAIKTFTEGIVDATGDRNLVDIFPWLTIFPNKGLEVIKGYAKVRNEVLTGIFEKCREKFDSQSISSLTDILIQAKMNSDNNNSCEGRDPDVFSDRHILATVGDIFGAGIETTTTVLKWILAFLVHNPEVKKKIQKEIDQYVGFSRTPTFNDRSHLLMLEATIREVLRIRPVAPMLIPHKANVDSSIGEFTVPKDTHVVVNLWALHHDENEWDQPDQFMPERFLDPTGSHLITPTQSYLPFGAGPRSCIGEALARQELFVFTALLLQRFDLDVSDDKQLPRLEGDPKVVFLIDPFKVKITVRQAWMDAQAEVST
In short: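 Adult Sprague-Dawley rat (200-250 g) testicular microsomes, about 90 µg protein. [21-3H]-17α-hydroxypregnenolone was used at 10 µM total. Cofactors were NADP 65 µM, glucose 6-phosphate 0.71 mM and G6PDH 0.13 IU in phosphate buffer pH 7.4. Compounds were preincubated 10 min, then reacted 60 min under O2 at 34 °C. Released [3H]acetic acid was counted after chloroform extraction and charcoal treatment.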

[3] = target: T2, Steroid 17-alpha-hydroxylase/17,20 lyase; test: Percent inhibition of rat testicular microsomal Cytochrome P450 17A1; No Inhibition
In short: (§1)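 Single-concentration screen at 1500 nM using adult Sprague-Dawley rat testis microsomes. Incubation: 10 μM [21-3H]-17α-hydroxypregnenolone with NADPH-generating system, pH 7.4, 60 min, 34 °C, under O2. Percent inhibition was read from tritiated acetic acid in the aqueous phase after chloroform extraction of steroids.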

[4] = target: T1, Steroid 17-alpha-hydroxylase/17,20 lyase; test: Percent inhibition of human testicular microsomal Cytochrome P450 17A1; set-up: concentration or dose not given beside the values
In short: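 Human testis microsomes were incubated 60 min at 34 °C under O2 with 10 μM [21-3H]-17α-hydroxypregnenolone and NADPH-generating system (pH 7.4). Test compound was present at a single 150 or 400 nM. Inhibition was read from [3H]acetic acid released to the aqueous phase after chloroform extraction.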

[5] = target: T2, Steroid 17-alpha-hydroxylase/17,20 lyase; test: Percent inhibition of rat testicular microsomal Cytochrome P450 17A1; set-up: concentration or dose not given beside the values; in short: as §1

| SMILES | pIC50 [1] | Inhibition [3] | Conc [1] [nM] | Inhibition [4] [%] | Inhibition [5] [%] | pIC50 [2] |
| --- | --- | --- | --- | --- | --- | --- |
| C[C@]12CCC(=O)C=C1CCC1C2CC[C@]2(C)C(c3cnc[nH]3)=CCC12 (some centres not stated) | 7.30 |  |  |  |  | 7.85 |
| C[C@]12CC[C@H](O)CC1=CC[C@@H]1[C@@H]2CC[C@]2(C)C(c3c[nH]cn3)=CC[C@@H]12 | 7.62 |  |  |  |  | 7.31 |
| C[C@]12CC[C@H](O)CC1=CC[C@@H]1[C@@H]2CC[C@@]2(C)[C@H]1CC1O[C@]12c1cnc[nH]1 (some centres not stated) | 6.37 |  |  |  |  |  |
| C[C@]12CCC(=O)C=C1CCC1C2CC[C@@]2(C)C1CC[C@@H]2c1cnc[nH]1 (some centres not stated) | 7.24 |  |  |  |  | 7.10 |
| C[C@]12CCC(=O)C=C1CCC1C2CC[C@@]2(C)C1CC[C@]2(O)c1c[nH]cn1 (some centres not stated) | 5.92 |  |  |  |  |  |
| C[C@]12CCC(O)CC1=CCC1C2CC[C@@]2(C)C1CC[C@@H]2c1c[nH]c(-c2ccccc2)n1 (some centres not stated) |  | Not Active | 400 | 21 |  |  |
| C[C@]12CCC3C(CC=C4CC(O)CC[C@@]43C)C1CCC2c1ncc[nH]1 (some centres not stated) |  |  | 400 | 24 | 19 |  |
| CC(=O)O[C@H]1CC[C@@]2(C)C(=CC[C@H]3[C@@H]4CC[C@H](c5c[nH]cn5)[C@@]4(C)CC[C@@H]32)C1 | 6.70 |  |  |  | 55 |  |
| C[C@]12CCC3C(CC=C4CC(O)CC[C@@]43C)C1CCC2c1ccn[nH]1 (some centres not stated) |  |  | 150 | 20 | 92 |  |
| Cc1nc(C2CCC3C4CC=C5CC(O)CC[C@]5(C)C4CC[C@]23C)co1 (some centres not stated) |  | Not Active | 400 | 21 |  |  |
| CC(=O)O[C@H]1CC[C@@]2(C)C(=CC[C@@H]3[C@@H]2CC[C@]2(C)C(c4cnc[nH]4)=CC[C@@H]32)C1 |  |  |  |  | 92 |  |
| CC(=O)O[C@H]1CC[C@@]2(C)C(=CC[C@H]3[C@@H]4CC[C@H](C5=CNC(C(C)=O)N5)[C@@]4(C)CC[C@@H]32)C1 (some centres not stated) | 7.00 |  |  |  |  | 5.26 |
| CC(=O)N1CCN(c2ccc(OC[C@H]3CO[C@](Cn4ccnc4)(c4ccc(Cl)cc4Cl)O3)cc2)CC1 [KETOCONAZOLE] |  |  |  |  |  | 5.97 |
| Cc1ncc([C@H]2CC[C@H]3[C@@H]4CC=C5C[C@@H](O)CC[C@]5(C)[C@H]4CC[C@]23C)[nH]1 |  |  |  | 26 |  | 5.32 |
| C[C@]12CC[C@H]3[C@@H](CC=C4C[C@@H](O)CC[C@@]43C)[C@@H]1CC[C@@H]2c1cnc[nH]1 | 7.18 |  |  |  |  | 7.04 |

Now from value to compound, other results behind:

| pIC50 [1] | Inhibition [3] | Conc [1] [nM] | Inhibition [4] [%] | Inhibition [5] [%] | SMILES | pIC50 [2] |
| --- | --- | --- | --- | --- | --- | --- |
| 7.41 |  |  |  |  | C[C@]12CCC(=O)C=C1CCC1C2CC[C@]2(C)C(c3ccno3)=CCC12 (some centres not stated) | 7.49 |
|  | Not Active | 150 | 12 |  | Cn1nccc1C1=CCC2C3CC=C4CC(O)CC[C@]4(C)C3CC[C@]12C (some centres not stated) |  |
|  |  | 150 | 21 | 93 | C[C@]12CCC3C(CC=C4CC(O)CC[C@@]43C)C1CCC2c1ccno1 (some centres not stated) |  |
| 6.97 |  |  |  |  | C[C@]12CC[C@H](O)CC1=CC[C@@H]1[C@@H]2CC[C@]2(C)C(c3ccno3)=CC[C@@H]12 | 7.08 |
| < 4.52 |  |  |  |  | CC(C1N=CC=N1)[C@H]1CCC2C3CCC4=CC(=O)CC[C@]4(C)C3CC[C@@]21C (some centres not stated) |  |
| 7.68 |  |  |  | 65 | C[C@]12CC[C@H](O)CC1=CC[C@@H]1[C@@H]2CC[C@]2(C)C(c3ncc[nH]3)=CC[C@@H]12 |  |
| 7.38 |  |  |  |  | C[C@]12CC[C@H](O)CC1=CC[C@@H]1[C@@H]2CC[C@]2(C)C(c3ccn[nH]3)=CC[C@@H]12 | 7.55 |
|  | Not Active | 150 | 25 |  | Cn1ccc(C2=CCC3C4CC=C5CC(O)CC[C@]5(C)C4CC[C@]23C)n1 (some centres not stated) |  |
| 7.23 |  |  |  |  | C[C@]12CCC(=O)C=C1CCC1C2CC[C@]2(C)C(c3ccn[nH]3)=CCC12 (some centres not stated) | 7.12 |
| 5.95 |  |  |  | 54 | C[C@]12CCC3C(CC=C4CC(O)CC[C@@]43C)C1CCC2c1ccon1 (some centres not stated) |  |
|  | Not Active | 150 | 11 |  | C[C@]12CCC(O)CC1=CCC1C2CC[C@]2(C)C(c3ccnn3-c3ccccc3)=CCC12 (some centres not stated) |  |
|  |  | 400 |  | 25 | C[C@]12CCC(=O)C=C1CCC1C2CC[C@@]2(C)C1CC[C@@H]2C1N=CC=N1 (some centres not stated) |  |
